Laboratory results as given in ChEMBL document CHEMBL3797022, “New applications for known drugs: Human glycogen synthase kinase 3 inhibitors as modulators of Aspergillus fumigatus growth” (Eur J Med Chem, 2016).
pIC50: −log10 of the molar value. Active and inactive are the calls of the source. The calls are words filed in the database; no cut-off is given here.

Legend:
[1] = target: Glycogen synthase kinase-3 beta (Homo sapiens, UniProt P49841); test: Inhibition of human recombinant GSK3beta expressed in Escherichia coli using GS-1 as substrate incubated for 20 mins by gamma[32P]ATP-based scintillation counting analysis
Chain of Glycogen synthase kinase-3 beta (P49841 whole entry): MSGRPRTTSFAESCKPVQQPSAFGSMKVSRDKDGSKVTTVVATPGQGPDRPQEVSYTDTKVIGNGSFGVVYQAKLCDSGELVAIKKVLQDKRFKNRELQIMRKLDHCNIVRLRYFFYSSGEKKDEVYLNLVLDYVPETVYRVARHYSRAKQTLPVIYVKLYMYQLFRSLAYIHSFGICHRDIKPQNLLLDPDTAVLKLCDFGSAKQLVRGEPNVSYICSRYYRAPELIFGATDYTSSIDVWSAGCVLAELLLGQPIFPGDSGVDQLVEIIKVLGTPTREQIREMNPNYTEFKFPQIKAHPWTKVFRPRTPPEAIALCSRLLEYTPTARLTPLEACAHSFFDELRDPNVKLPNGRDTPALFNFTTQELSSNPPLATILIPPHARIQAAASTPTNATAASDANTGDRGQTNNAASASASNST

Aspergillus nidulans [2] = test: Anifungal activity against Aspergillus nidulans MAD4100 deficient in crzA assessed as growth inhibition after 72 hrs by Neubauer chamber analysis; type: functional, organism-based
Procedure, shortened: (§1)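 A. nidulans prototroph strains (wild type MAD4096; crzAΔ MAD4100) were point-inoculated with 10^3 conidia, counted by Neubauer chamber, onto 1 ml AMM. The medium contained inhibitor from a 50 mM DMSO stock added to the melted agar, with a matching DMSO control. Colonial growth was evaluated photographically after 72 h at 37°C.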

Aspergillus nidulans [3] = test: Anifungal activity against Aspergillus nidulans MAD4096 assessed as growth inhibition after 72 hrs by Neubauer chamber analysis; type: functional, organism-based; procedure, shortened: as §1
Aspergillus nidulans [4] = test: Anifungal activity against Aspergillus nidulans MAD4097 deficient in sltA assessed as growth inhibition after 72 hrs by Neubauer chamber analysis; type: functional, organism-based
Procedure, shortened: (§2)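 A. nidulans sltA-deleted prototroph MAD4097, alongside wild-type MAD4096 and crzA-null MAD4100, tested on solid minimal medium (AMM) containing increasing inhibitor concentrations, added from DMSO stock (stock 50 mM); equal DMSO in control medium. 10^3 spores (Neubauer chamber count) centrally inoculated per well; 37°C for 72 h, colonies then photographed and colonial growth evaluated.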

Aspergillus fumigatus [5] = test: Anifungal activity against Aspergillus fumigatus AF293 assessed as growth inhibition at 5 uM after 72 hrs by Neubauer chamber analysis; type: functional
Procedure, shortened: (§3)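 Wild-type prototroph A. fumigatus strains (CM237, AF293, CBS144) grown on solid minimal medium (AMM) with inhibitor added from DMSO stock (stock 50 mM); DMSO-only medium as control. 10^3 spores (counted by Neubauer chamber) centrally point-inoculated per well; incubated at 37°C, colonial growth scored after 48 and 72 h.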

Aspergillus fumigatus [6] = test: Anifungal activity against Aspergillus fumigatus AF293 assessed as growth inhibition at 5 uM after 48 hrs by Neubauer chamber analysis; type: functional; procedure, shortened: as §3
Aspergillus fumigatus [7] = test: Anifungal activity against Aspergillus fumigatus CM237 assessed as growth inhibition at 5 uM after 72 hrs by Neubauer chamber analysis; type: functional, organism-based; procedure, shortened: as §3
Aspergillus fumigatus [8] = test: Anifungal activity against Aspergillus fumigatus CM237 assessed as growth inhibition at 5 uM after 48 hrs by Neubauer chamber analysis; type: functional, organism-based; procedure, shortened: as §3
Aspergillus fumigatus [9] = test: Anifungal activity against Aspergillus fumigatus CBS144 assessed as growth inhibition at 5 uM after 48 to 72 hrs by Neubauer chamber analysis; type: functional, organism-based; procedure, shortened: as §3
Aspergillus nidulans [10] = test: Anifungal activity against Aspergillus nidulans MAD4097 deficient in sltA assessed as reduction in colonial diameter at 10 uM after 72 hrs by Neubauer chamber analysis; type: functional; details: MAD4097, 72 h; procedure, shortened: as §2
Aspergillus nidulans [11] = test: Anifungal activity against Aspergillus nidulans MAD4096 assessed as growth inhibition at 50 uM after 72 hrs by Neubauer chamber analysis; type: functional, organism-based; procedure, shortened: as §1
Aspergillus fumigatus [12] = test: Anifungal activity against Aspergillus fumigatus CM237 assessed as growth inhibition at 50 uM after 48 to 72 hrs by Neubauer chamber analysis; type: functional, organism-based
Procedure, shortened: (§4)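 A. fumigatus wild-type prototroph conidia were used, 10^3 spores counted by Neubauer chamber and inoculated centrally onto 1 ml AMM. Inhibitors were dissolved in DMSO from 50 mM stocks and added to melted medium, with a DMSO-only control. Colonial growth was scored at 37°C after 48 and 72 h.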

Aspergillus fumigatus [13] = test: Anifungal activity against Aspergillus fumigatus CBS144 assessed as growth inhibition at 50 uM after 48 to 72 hrs by Neubauer chamber analysis; type: functional, organism-based; procedure, shortened: as §4
Aspergillus fumigatus [14] = test: Anifungal activity against Aspergillus fumigatus AF293 assessed as growth inhibition at 50 uM after 48 to 72 hrs by Neubauer chamber analysis; type: functional; procedure, shortened: as §4
Aspergillus nidulans [15] = test: Anifungal activity against Aspergillus nidulans MAD4097 deficient in sltA assessed as reduction in colonial diameter at 50 uM after 72 hrs by Neubauer chamber analysis; type: functional, organism-based; procedure, shortened: as §2
Aspergillus fumigatus [16] = test: Anifungal activity against Aspergillus fumigatus CM237 assessed as growth inhibition at 100 uM after 48 to 72 hrs by Neubauer chamber analysis; type: functional, organism-based; procedure, shortened: as §4
Aspergillus fumigatus [17] = test: Anifungal activity against Aspergillus fumigatus AF293 assessed as growth inhibition at 100 uM after 48 to 72 hrs by Neubauer chamber analysis; type: functional; procedure, shortened: as §4
Aspergillus fumigatus [18] = test: Anifungal activity against Aspergillus fumigatus CBS144 assessed as growth inhibition at 100 uM after 48 to 72 hrs by Neubauer chamber analysis; type: functional, organism-based; procedure, shortened: as §4

## COc1ccc(CNC(=O)Nc2nc(C)c(C(C)=O)s2)cc1
[1]
  pIC50: 6.22
Aspergillus nidulans [2]
  growth inhibition (GI): inactive
Aspergillus nidulans [3]
  growth inhibition (GI): inactive

## O=C(CCl)c1scc(Br)c1Br
Aspergillus nidulans [4]
  growth inhibition (GI): Active
Aspergillus nidulans [2]
  growth inhibition (GI): inactive
Aspergillus fumigatus [5]
  growth inhibition (GI): inactive
Aspergillus fumigatus [6]
  growth inhibition (GI): Active
Aspergillus fumigatus [7]
  growth inhibition (GI): inactive
Aspergillus fumigatus [8]
  growth inhibition (GI): Active
Aspergillus fumigatus [9]
  growth inhibition (GI): Active

## Cn1sc(=O)n(Cc2ccccc2)c1=O
Aspergillus nidulans [10]
  inhibition at 10 µM: 50%
Aspergillus nidulans [11]
  growth inhibition (GI): Active
Aspergillus nidulans [2]
  growth inhibition (GI): inactive
Aspergillus fumigatus [12]
  growth inhibition (GI): Active
Aspergillus fumigatus [13]
  growth inhibition (GI): Active
Aspergillus fumigatus [14]
  growth inhibition (GI): Active

## O=c1sn(-c2cccc3ccccc23)c(=O)n1Cc1ccccc1
Aspergillus nidulans [15]
  inhibition: Active
Aspergillus fumigatus [16]
  growth inhibition (GI): inactive
Aspergillus nidulans [2]
  growth inhibition (GI): inactive
Aspergillus fumigatus [17]
  growth inhibition (GI): inactive
Aspergillus fumigatus [18]
  growth inhibition (GI): inactive
Aspergillus nidulans [3]
  growth inhibition (GI): inactive

## CCCCCCCCCCCC(=O)NNC(=O)c1c(O)c2ccccc2n(CC)c1=O
[1]
  pIC50: 5.55
Aspergillus nidulans [2]
  growth inhibition (GI): inactive
Aspergillus nidulans [3]
  growth inhibition (GI): inactive
